Tests used:
[1] = Compound was evaluated for its half life at 37 degree Centigrade.
[2] = Compound was evaluated for its half life at 25 degree Centigrade
MCF7 [3] = assay: Compound was tested for its toxicity against human breast cancer cells(MCF-7); type: functional, cell-based
Method in brief: (§1)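 MCF-7 and MCF-7/ADR cells were grown at 37 °C in 5% CO2 in phenol red-free RPMI 1640 with 10% FBS, 2 mM L-glutamine, 25 mM HEPES and penicillin/streptomycin. MCF-7/ADR medium also held 5 μM doxorubicin. Cells were exposed to drug for 3 h in RPMI 1640/10% FBS/1% DMSO, then stained by crystal violet. IC50 was given as nmolar equiv/L.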

MCF7 [4] = assay: (§2) Compound was tested for its toxicity against doxorubicin resistant human breast cancer cells (MCF-7/ADR).; type: functional, cell-based; method in brief: as §1
NCI/ADR-RES = assay: as §2; type: functional, cell-based; method in brief: as §1

Row | SMILES | half-life [1] [min] | half-life [2] [min] | IC50 (MCF7 [3]) [nM equiv l-1] | IC50 (MCF7 [4]) [nM equiv l-1] | IC50 (NCI/ADR-RES) [nM equiv l-1]
1 | COc1cccc2c1C(=O)c1c(O)c3c(c(O)c1C2=O)C[C@@](O)(C(=O)CO)C[C@@H]3O[C@@H]1C[C@@H](N)[C@H](O)[C@@H](C)O1 | 15 | 35 | – | – | –
2 | COc1cccc2c1C(=O)c1c(O)c3c(c(O)c1C2=O)C[C@@](O)(C(C)=O)C[C@@H]3OC1CC2C(OCN2CN2COC3C(C)OC(O[C@H]4C[C@](O)(C(C)=O)Cc5c(O)c6c(c(O)c54)C(=O)c4c(OC)cccc4C6=O)CC32)C(C)O1 (some centres undefined) [DAUNOFORM] | – | – | 8 | 10 | –
3 | COc1cccc2c1C(=O)c1c(O)c3c(c(O)c1C2=O)C[C@@](O)(C(C)=O)C[C@@H]3O[C@H]1C[C@H](N)[C@H](O)[C@H](C)O1 [DAUNORUBICIN] | – | – | 60 | – | 2000
4 | COc1cccc2c1C(=O)c1c(O)c3c(c(O)c1C2=O)C[C@@](O)(C(=O)CO)C[C@@H]3OC1CC2C(OCN2CN2COC3C(C)OC(O[C@H]4C[C@](O)(C(=O)CO)Cc5c(O)c6c(c(O)c54)C(=O)c4c(OC)cccc4C6=O)CC32)C(C)O1 (some centres undefined) [DOXOFORM] | – | – | 2 | – | 1
5 | COc1cccc2c1C(=O)c1c(O)c3c(c(O)c1C2=O)C[C@@](O)(C(=O)CO)C[C@@H]3O[C@H]1C[C@H](N)[C@H](O)[C@H](C)O1 [DOXORUBICIN] | – | – | 300 | – | 10000
6 | COc1cccc2c1C(=O)c1c(O)c3c(c(O)c1C2=O)C[C@@](O)(C(=O)CO)C[C@@H]3O[C@H]1C[C@H]2C(OCN3CN2CO[C@H]2[C@@H](C)O[C@@H](O[C@H]4C[C@](O)(C(=O)CO)Cc5c(O)c6c(c(O)c54)C(=O)c4c(OC)cccc4C6=O)C[C@@H]23)[C@H](C)O1 (some centres undefined) [EPIDOXOFORM] | – | – | 65 | – | 70
7 | COc1cccc2c1C(=O)c1c(O)c3c(c(O)c1C2=O)C[C@@](O)(C(=O)CO)C[C@@H]3O[C@H]1C[C@H](N)[C@@H](O)[C@H](C)O1 [EPIRUBICIN] | – | – | 200 | – | > 10000

— ChEMBL document CHEMBL1131304, “Epidoxoform: a hydrolytically more stable anthracycline-formaldehyde conjugate toxic to resistant tumor cells” (J Med Chem, 1998)
